TAAR1 ag = human TAAR1 agonism; 360,000 compounds, 0.99% hits; activation, % at 3 µM; CHO RD-HGA16 TAAR1, Fluo-8 calcium fluorescence; vehicle wells 0%, saturating PEA agonist 100%;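 active = activation above the mean activation of all test compounds in the run plus 3 SD, cut at about 38% in these data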
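Benchmarks: low control DMSO, high control PEA (EC100); System: CHO RD-HGA16 cells carrying human TAAR1 plus Gα16; Detection: Fluo-8 fluorescence, 5 s baseline then 140 s kinetic read; Schedule: 17-24 h plating, Fluo-8 75 min 37 °C, 30 min RT; Read-out basis: % activation from peak over basal fluorescence ratio, DMSO-to-PEA scaled.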
OXTR potentiator = potentiates the human oxytocin receptor response | P30559 | CHO-OTR cells, Fluo-8 calcium fluorescence, potentiator mode; 0% = oxytocin EC15, 100% = EC100 | activation, % at 3 µM | 320,000 compounds, 0.061% hits | AID 2445;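 active = activation above that plate's cutoff, the mean activation of tested compounds plus 3 SD, cut at about 6.6% in these data, passing the limit was not always enough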;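 note: 100% uses oxytocin at 75 nM as the full agonist control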
Target sequence (P30559 whole entry, looked up): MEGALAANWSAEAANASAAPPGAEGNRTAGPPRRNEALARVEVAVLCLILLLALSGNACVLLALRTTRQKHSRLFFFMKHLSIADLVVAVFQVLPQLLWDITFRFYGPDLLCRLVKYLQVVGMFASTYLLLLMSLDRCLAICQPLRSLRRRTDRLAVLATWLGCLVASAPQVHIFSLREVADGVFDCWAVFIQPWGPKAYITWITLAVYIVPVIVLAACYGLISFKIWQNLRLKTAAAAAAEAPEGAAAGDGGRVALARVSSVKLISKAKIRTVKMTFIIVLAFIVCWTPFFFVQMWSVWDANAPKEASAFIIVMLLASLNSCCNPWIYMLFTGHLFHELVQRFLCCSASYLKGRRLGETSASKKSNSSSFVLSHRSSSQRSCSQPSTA
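Replication – single well per compound, singlicate · Assay system – CHO cell line stably expressing human OTR · Timing – 6 min pre-incubation, 100 s read · Measure – normalized max/min fluorescence ratio, % activation · Doses – 3.0 µM, one dose · Detection – Fluo-8 calcium dye fluorescence · Probe or stimulus – oxytocin near EC15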
TAAR1 antag = human TAAR1 antagonism; Q96RJ0; CHO RD-HGA16 TAAR1, Fluo-8 calcium fluorescence, antagonist; inhibition, % at 3 µM; 360,000 compounds, 1.5% hits;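 active = inhibition above a per-plate cutoff, the mean inhibition of test compounds on that plate plus 3 SD, cut at about 49% in these data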;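 note: 0% = DMSO plus EC80 beta-PEA response and 100% = DMSO alone without agonist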
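Assay system: CHO-derived RD-HGA16 cells stably expressing human TAAR1 plus Gα16. Timing: 140 s kinetic read after compound, 140 s after agonist. Technique: kinetic Fluo-8 calcium fluorescence measurement. Measure: % inhibition of agonist calcium response.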
OXTR agonist = agonists of human oxytocin receptor. P30559. activation, % at 3 µM. CHO-OTR cells, Fluo-8 calcium fluorescence; normalized: DMSO 0%, oxytocin 100%. 320,000 compounds, 0.32% hits;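 active = activation above the mean of all tested compounds plus 3 SD, cutoff set per screening run, cut at about 20% in these data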;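 note: peak over basal fluorescence ratio from a 100 s FLIPR kinetic read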
V1R ag counter = counter-screen for oxytocin receptor agonists: human V1a receptor agonists; P37288; CHO-V1R cells, Fluo-8 calcium fluorescence, agonist mode; 0% DMSO, 100% 3 nM vasopressin; activation, % at 3 µM; 320,000 compounds, 0.25% hits;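 active = activation above the mean activation of all tested compounds plus 3 SD, per screening run, cut at about 20% in these data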;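 note: signal is peak over basal fluorescence ratio across a 100 second FLIPR read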
TAAR1 ag confirm = human TAAR1 agonism, confirmed. shares compounds with TAAR1 ag. CHO RD-HGA16 TAAR1, Fluo-8 calcium fluorescence; scaled: DMSO 0%, maximal phenethylamine 100%. activation, % at 3 µM. 2,400 compounds, 82% hits. AID 651783;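 active = activation above a cutoff set at the run's mean compound activation plus 3 SD, cut at about 39% in these data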
Ga16 nonsel ag = counter-screen for TAAR1 agonists: nonselective agonists in parental cells; shares compounds with TAAR1 ag; CHO-Ga16 parental, Fluo-8 calcium fluorescence; normalized to maximal ATP response, DMSO zero; activation, % at 3 µM; 2,400 compounds, 50% hits;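 active = activation above the run cutoff, the mean activation over all tested wells plus 3 SD, cut at about 12% in these data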;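 note: 0% = DMSO wells and 100% = maximal ATP response on the peak over basal ratio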
TAAR1 desensitize = TAAR1 response desensitization, agonist counter-screen. shares compounds with TAAR1 ag. CHO RD-HGA16 hTAAR1, Fluo-8 calcium, beta-PEA response inhibition. inhibition, % at 3 µM. 2,400 compounds, 46% hits. AID 651951;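 active = inhibition above the run cutoff, the mean inhibition of all test compounds plus 3 SD, cut at about 49% in these data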;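 note: beta-PEA stimulus applied at its EC80; loss of beta-PEA calcium signal after compound pretreatment read as receptor desensitization; 0% = DMSO with beta-PEA at EC80 and 100% = DMSO alone without agonist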
Ga16 nonsel ant = nonselective Ga16 antagonism, counter-screen; shares compounds with TAAR1 ag; CHO-Ga16 ATP-induced calcium, Fluo-8 fluorescence; inhibition, % at 3 µM; 2,400 compounds, 39% hits;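 active = inhibition above the plate's mean compound inhibition plus 3 SD, computed per plate, cut at about 22% in these data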;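 note: 0% = EC80 ATP with DMSO and 100% = DMSO wells without ATP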
* hit, by the source's call; / = no result shown. An excerpt weighted towards active compounds, which were near 2.3% of everything screened.

SMILES | TAAR1 ag | OXTR potentiator | TAAR1 antag | OXTR agonist | V1R ag counter | TAAR1 ag confirm | Ga16 nonsel ag | TAAR1 desensitize | Ga16 nonsel ant
O=C(Nc1ccc(C(O)c2ccccc2)cc1)[C@@H]1O[C@H](CO)[C@H](O)[C@H](O)[C@H]1O (some centres undefined) | 1 | / | -14 | / | / | / | / | / | /
COc1ccc2c(c1)c(C(C)=O)c(C)n2C | 0 | 0 | -15 | 0 | 1 | / | / | / | /
CC1(C)CC(NS(=O)(=O)c2ccc(Cl)cc2)CC(C)(C)N1 | 4 | -6 | 6 | 0 | -1 | / | / | / | /
O=C(Cc1csc(Nc2nc(=S)[nH]c3ccccc23)n1)N1CCN(c2cccc(C(F)(F)F)c2)CC1 | 2 | -5 | -9 | -1 | 0 | / | / | / | /
CN=c1scc(-c2cccs2)n1/N=C/c1ccc(O)c(O)c1O | 45* | -10 | 14 | -2 | 0 | 56* | 21* | 45 | 18
COc1ccc(Cc2nnc(NC(=O)c3ccc(OC)c(OC)c3)s2)cc1OC | 1 | -11 | -13 | 10 | 3 | / | / | / | /
CN1CCc2c(sc(NC(=O)C3CCN(S(=O)(=O)c4cccs4)CC3)c2C(N)=O)C1 | 2 | 5 | -6 | 1 | 0 | / | / | / | /
O=C(Nc1ccccc1F)c1ccc(CNS(=O)(=O)c2cccc(C(F)(F)F)c2)cc1 | 46* | -15 | 40 | 1 | 2 | 29 | 16* | 26 | 18
COc1cc(/C=C(\C#N)c2nc3ccc(C)cc3[nH]2)cc([N+](=O)[O-])c1O | 7 | / | 5 | / | / | / | / | / | /
Cc1cc(N2CCN(C)CC2)nc2ccc(NC(=S)N3CCN(c4cccc(Cl)c4)CC3)cc12 | 7 | 0 | 4 | 1 | 1 | / | / | / | /
O=C(CCc1ccccc1)NNC(=S)NC(=O)c1ccccc1 | 88* | -6 | 17 | 3 | 1 | 75* | 56* | 34 | 25*
CN(C)S(=O)(=O)c1cccc(-c2nn(-c3ccccc3)cc2/C=C(\C#N)c2nc3ccccc3[nH]2)c1 | 7 | -9 | 40 | 0 | 0 | / | / | / | /
C[C@@H]1COC(=O)[C@H](CC(=O)OC(C)(C)C)C/C=C\C[C@H](CC(=O)N(CCO)Cc2ccccc2)C(=O)N1 | 5 | -4 | 17 | 0 | 0 | / | / | / | /
CN(C)S(=O)(=O)c1ccc(C(=O)NCC(=O)N/N=C/c2ccccc2)cc1 | / | -7 | / | 0 | 1 | / | 1 | / | 5
C=CC[C@@H](CC(=O)N(CCO)Cc1ccccc1)C(=O)NC[C@H](OC(=O)[C@@H](CC=C)CC(=O)OC(C)(C)C)c1ccccc1 | 63* | -9 | 71* | -1 | -1 | 69* | 21* | 63* | 30*
CCSC1=NSC2=NC(=O)/C(=C\c3coc4ccccc4c3=O)C(=N)N12 | 252* | -11 | 108* | 62* | 47* | 204* | 279* | 103* | 99*
COc1ccccc1N1CCN(Cc2cn[nH]c2-c2ccc(F)cc2)CC1 | 121* | 3 | 0 | 13 | 14 | 123* | 80* | 48 | 6
O=C(CN1CCc2ccccc2C1)Nc1ccccc1C(F)(F)F | 56* | -10 | 4 | -2 | 0 | 75* | 10 | 52* | 4
COc1ccc(NC(=O)Cn2nnc(-c3ccccc3NC(=O)c3ccco3)n2)cc1 | 9 | -9 | 8 | 1 | -1 | / | / | / | /
CC(=O)Nc1ccc(/C=N/N2C(=O)NC(C)(c3ccc(OC(F)F)cc3)C2=O)cc1 (centres undefined) | 140* | -19 | 97* | 55* | 39* | 138* | 105* | 104* | 93*
N#CC1=C(N)OC2=C(CC/C2=C\c2ccccc2)C1c1ccccc1 (centres undefined) | 64* | -19 | 71* | 28* | 26* | 46* | 69* | 67* | 77*
CC(CCc1ccccc1)NC(=O)c1ccccc1C(=O)O (centres undefined) | 48* | -15 | -12 | 0 | 0 | 63* | 20* | 2 | 2

Source: PubChem
